Measured values published in ChEMBL document CHEMBL1122773 (1984).
Converted amounts (≈) assume the structure as drawn.

Experiments:
[1] = system: Staphylococcus aureus; assay: In vitro antibacterial activity against the aerobic Staphylococcus aureus (Strain UC no.570); assay type: functional
Outline: (§1)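 Broth microdilution in brain/heart infusion broth with twofold drug dilutions. Inoculum was a standardized suspension giving 10⁵ viable cells/mL final. Plates were incubated 20 h at 37 °C. MIC (mcg/mL) = lowest concentration with no visible growth.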

[2] = system: Mus musculus; assay: Bioactivity in blood, in Bacteroides fragilis infected mice following subcutaneous dose of 200 mg/kg after 150 mins of bleeding; assay type: functional
Outline: (§2)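 On day 7 post-infection, groups of five mice were given a single 200 mg/kg subcutaneous dose and killed at set times. Blood was taken by cardiac puncture and abscesses were excised. Activity was measured by standard microbiological assay.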

[3] = system: Clostridium cadaveris; assay: In vitro antibacterial activity against the anaerobic Clostridium cadaveris (Strain UC no.6510); assay type: functional
Outline: (§3)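 Agar dilution with serial twofold drug dilutions in Schaedler broth mixed into molten Wilkens-Chalgren agar. Plates prereduced 3 h under 85% N2/10% H2/5% CO2. Strains grown 48 h on Schaedler agar, suspended to 0.5 McFarland, and 0.001 mL spotted by replicator. All steps done anaerobically. Incubation 48 h at 37 °C. MIC is the least drug inhibiting growth; a faint film or fewer than three colonies scored negative.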

[4] = system: Mus musculus; assay: Bioactivity in blood, in Bacteroides fragilis infected mice following subcutaneous dose of 200 mg/kg after 360 mins of bleeding; assay type: functional; outline: as §2
[5] = system: Mus musculus; assay: Bioactivity in blood, in Bacteroides fragilis infected mice following subcutaneous dose of 200 mg/kg after 30 mins of bleeding; assay type: functional; outline: as §2
[6] = system: Staphylococcus aureus; assay: In vitro antibacterial activity against the aerobic Staphylococcus aureus (Strain UC no.571); assay type: functional; outline: as §1
[7] = system: Staphylococcus aureus; assay: In vitro antibacterial activity against the aerobic Staphylococcus aureus (Strain UC no.746); assay type: functional; outline: as §1
[8] = system: Mus musculus; assay: Bioactivity in abscess, in Bacteroides fragilis infected mice following subcutaneous dose of 200 mg/kg after 360 mins of bleeding; assay type: functional; outline: as §2
[9] = system: Klebsiella pneumoniae; assay: In vitro antibacterial activity against the aerobic Klebsiella pneumoniae (Strain UC no.58); assay type: functional; outline: as §1
[10] = system: Cutibacterium acnes; assay: In vitro antibacterial activity against the anaerobic Propionibacterium acnes(Strain UC no.6575); assay type: functional; outline: as §3
[11] = system: Mus musculus; assay: Bioactivity in abscess, in Bacteroides fragilis infected mice following subcutaneous dose of 200 mg/kg after 30 mins of bleeding; assay type: functional; outline: as §2
[12] = system: Pseudomonas aeruginosa; assay: In vitro antibacterial activity against the aerobic Pseudomonas aeruginosa (Strain UC no.95); assay type: functional; outline: as §1
[13] = system: Mus musculus; assay: Bioactivity in abscess, in Bacteroides fragilis infected mice following subcutaneous dose of 200 mg/kg after 90 mins of bleeding; assay type: functional; outline: as §2
[14] = system: Streptococcus pyogenes; assay: In vitro antibacterial activity against the aerobic Streptococcus pyogenes (Strain UC no.152)
[15] = system: Mus musculus; assay: Bioactivity in abscess, in Bacteroides fragilis infected mice following subcutaneous dose of 200 mg/kg after 120 mins of bleeding; assay type: functional; outline: as §2
[16] = system: Mus musculus; assay: Bioactivity in blood, in Bacteroides fragilis infected mice following subcutaneous dose of 200 mg/kg after 60 mins of bleeding; assay type: functional; outline: as §2
[17] = system: Mus musculus; assay: Bioactivity in abscess, in Bacteroides fragilis infected mice following subcutaneous dose of 200 mg/kg after 45 mins of bleeding; assay type: functional; outline: as §2
[18] = In vitro antibacterial activity against the aerobic […] I(Strain UC no.41); assay type: functional; outline: as §1
[19] = system: Staphylococcus aureus; assay: In vitro antibacterial activity against the aerobic Staphylococcus aureus (Strain UC no.6689); assay type: functional; outline: as §1
[20] = system: Mus musculus; assay: Bioactivity in blood, in Bacteroides fragilis infected mice following subcutaneous dose of 200 mg/kg after 90 mins of bleeding; assay type: functional; outline: as §2
[21] = In vitro antibacterial activity against the aerobic […] (Strain UC no.153); assay type: functional; outline: as §1
[22] = In vitro antibacterial activity against the aerobic […] III(Strain UC no.3213); assay type: functional; outline: as §1
[23] = system: Clostridium tetani; assay: In vitro antibacterial activity against the anaerobic Clostridium tetani(Strain UC no.6521); assay type: functional
Outline: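 Agar dilution under anaerobic conditions. Serial twofold drug dilutions in Schaedler broth were mixed with molten Wilkins-Chalgren agar. Plates were prereduced 3 h (85% N2, 10% H2, 5% CO2). Strains were grown 48 h on Schaedler agar, suspended to 0.5 McFarland, and 0.001 mL spotted by replicator. Incubation was anaerobic, 37 °C, 48 h.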

[24] = system: Staphylococcus aureus; assay: In vitro antibacterial activity against the aerobic Staphylococcus aureus (Strain UC no.6694); assay type: functional; outline: as §1
[25] = system: Escherichia coli; assay: In vitro antibacterial activity against the aerobic Escherichia coli (Strain UC no.45); assay type: functional; outline: as §1
[26] = In vitro antibacterial activity against the aerobic Salmonella schottmuelleri (Strain UC no.126); assay type: functional; outline: as §1
[27] = system: Staphylococcus aureus; assay: In vitro antibacterial activity against the aerobic Staphylococcus aureus (Strain UC no.6688); assay type: functional; outline: as §1
[28] = system: Mus musculus; assay: Bioactivity in abscess, in Bacteroides fragilis infected mice following subcutaneous dose of 200 mg/kg after 60 mins of bleeding; assay type: functional; outline: as §2
[29] = system: Proteus vulgaris; assay: In vitro antibacterial activity against the aerobic Proteus vulgaris (Strain UC no.93); assay type: functional; outline: as §1
[30] = system: Mus musculus; assay: Bioactivity in blood, in Bacteroides fragilis infected mice following subcutaneous dose of 200 mg/kg after 15 mins of bleeding; assay type: functional; outline: as §2
[31] = system: Staphylococcus aureus; assay: In vitro antibacterial activity against the aerobic Staphylococcus aureus (Strain UC no.76); assay type: functional; outline: as §1
[32] = system: Staphylococcus aureus; assay: In vitro antibacterial activity against the aerobic Staphylococcus aureus (Strain UC no.6691); assay type: functional; outline: as §1
[33] = system: Staphylococcus aureus; assay: In vitro antibacterial activity for minimum inhibition concentration (MIC) required to inhibit growth of Staphylococcus aureus; assay type: functional
Outline: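 Broth microdilution in brain/heart infusion broth, inoculated with a standardized suspension to a final 10^5 viable cells/mL. Incubation 20 h at 37 °C. MIC read as the lowest concentration preventing visible growth.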

[34] = system: Mus musculus; assay: Bioactivity in blood, in Bacteroides fragilis infected mice following subcutaneous dose of 200 mg/kg after 45 mins of bleeding; assay type: functional; outline: as §2
[35] = system: Staphylococcus aureus; assay: In vitro antibacterial activity against the aerobic Staphylococcus aureus (Strain UC no.6693); assay type: functional; outline: as §1
[36] = system: Staphylococcus aureus; assay: In vitro antibacterial activity against the aerobic Staphylococcus aureus (Strain UC no.6686); assay type: functional; outline: as §1
[37] = system: Staphylococcus aureus; assay: In vitro antibacterial activity against the aerobic Staphylococcus aureus (Strain UC no.6695); assay type: functional; outline: as §1
[38] = system: Mus musculus; assay: Bioactivity in abscess, in Bacteroides fragilis infected mice following subcutaneous dose of 200 mg/kg after 15 mins of bleeding; assay type: functional; outline: as §2
[39] = system: Staphylococcus aureus; assay: In vitro antibacterial activity against the aerobic Staphylococcus aureus (Strain UC no.6692); assay type: functional; outline: as §1
[40] = system: Mus musculus; assay: Bioactivity in abscess, in Bacteroides fragilis infected mice following subcutaneous dose of 200 mg/kg after 150 mins of bleeding; assay type: functional; outline: as §2
[41] = In vitro antibacterial activity against the aerobic […] (Strain UC no.871); assay type: functional; outline: as §1
[42] = system: Peptoniphilus asaccharolyticus; assay: In vitro antibacterial activity against the anaerobic Peptoccus aerogenes (Strain UC no.6319); assay type: functional; outline: as §3
[43] = system: Mus musculus; assay: Bioactivity in blood, in Bacteroides fragilis infected mice following subcutaneous dose of 200 mg/kg after 120 mins of bleeding; assay type: functional; outline: as §2
[44] = system: Staphylococcus aureus; assay: In vitro antibacterial activity against the aerobic Staphylococcus aureus (Strain UC no.6675); assay type: functional; outline: as §1
[45] = system: Staphylococcus aureus; assay: In vitro antibacterial activity against the aerobic Staphylococcus aureus (Strain UC no.6696); assay type: functional; outline: as §1

## CCC[C@@H]1C[C@@H](C(=O)N[C@@H]([C@H]2O[C@H](SC)[C@H](O)[C@@H](O)[C@H]2O)[C@H](C)Cl)N(C)C1 [CLINDAMYCIN]
[1]
  MIC: 0.2 µg/mL (≈ 0.471 µM)
[2]
  B: 1.4 ug (g of abscess)-1
[3]
  MIC: < 0.03 µg/mL
[4]
  B: 0.2 ug (g of abscess)-1
[5]
  B: 23 ug (g of abscess)-1
[6]
  MIC: 0.2 µg/mL (≈ 0.471 µM)
[7]
  MIC: 0.05 µg/mL (≈ 0.118 µM)
[8]
  A: 3 ug (g of abscess)-1
[9]
  MIC: 12.5 µg/mL (≈ 29.4 µM)
[10]
  MIC: < 0.03 µg/mL
[11]
  A: 22 ug (g of abscess)-1
[12]
  MIC: > 25 µg/mL
[13]
  A: 13 ug (g of abscess)-1
[14]
  MIC: < 0.012 µg/mL
[15]
  A: 9 ug (g of abscess)-1
[16]
  B: 12 ug (g of abscess)-1
[17]
  A: 26 ug (g of abscess)-1
[18]
  MIC: < 0.012 µg/mL
[19]
  MIC: 0.05 µg/mL (≈ 0.118 µM)
[20]
  B: 4 ug (g of abscess)-1
[21]
  MIC: < 0.012 µg/mL
[22]
  MIC: < 0.012 µg/mL
[23]
  MIC: < 0.03 µg/mL
[24]
  MIC: > 25 µg/mL
[25]
  MIC: > 25 µg/mL
[26]
  MIC: > 25 µg/mL
[27]
  MIC: > 25 µg/mL
[28]
  A: 21 ug (g of abscess)-1
[29]
  MIC: > 25 µg/mL
[30]
  B: 17 ug (g of abscess)-1
[31]
  MIC: 0.05 µg/mL (≈ 0.118 µM)
[32]
  MIC: 0.1 µg/mL (≈ 0.235 µM)
[33]
  MIC: > 25 µg/mL
[34]
  B: 17 ug (g of abscess)-1
[35]
  MIC: 0.05 µg/mL (≈ 0.118 µM)
[36]
  MIC: 0.05 µg/mL (≈ 0.118 µM)
[37]
  MIC: 0.1 µg/mL (≈ 0.235 µM)
[38]
  A: 16 ug (g of abscess)-1
[39]
  MIC: > 25 µg/mL
[40]
  A: 8 ug (g of abscess)-1
[41]
  MIC: < 0.012 µg/mL
[42]
  MIC: < 0.03 µg/mL
[43]
  B: 3 ug (g of abscess)-1
[44]
  MIC: 0.05 µg/mL (≈ 0.118 µM)
[45]
  MIC: 0.1 µg/mL (≈ 0.235 µM)

## CC[C@@H]1CCN[C@H](C(=O)N[C@@H]([C@H]2O[C@H](SC)[C@H](O)[C@@H](O)[C@H]2O)[C@H](C)Cl)C1 [PIRLIMYCIN]
[1]
  MIC: 0.39 µg/mL (≈ 0.949 µM)
[2]
  B: 8 ug (g of abscess)-1
[3]
  MIC: 0.06 µg/mL (≈ 0.146 µM)
[4]
  B: 4 ug (g of abscess)-1
[5]
  B: 43 ug (g of abscess)-1
[6]
  MIC: 0.78 µg/mL (≈ 1.9 µM)
[7]
  MIC: 0.05 µg/mL (≈ 0.122 µM)
[8]
  A: 15 ug (g of abscess)-1
[9]
  MIC: > 25 µg/mL
[10]
  MIC: 0.06 µg/mL (≈ 0.146 µM)
[11]
  A: 48 ug (g of abscess)-1
[12]
  MIC: > 25 µg/mL
[13]
  A: 31 ug (g of abscess)-1
[14]
  MIC: < 0.012 µg/mL
[15]
  A: 22 ug (g of abscess)-1
[16]
  B: 20 ug (g of abscess)-1
[17]
  A: 32 ug (g of abscess)-1
[18]
  MIC: < 0.012 µg/mL
[19]
  MIC: 0.78 µg/mL (≈ 1.9 µM)
[20]
  B: 14 ug (g of abscess)-1
[21]
  MIC: 0.05 µg/mL (≈ 0.122 µM)
[22]
  MIC: < 0.012 µg/mL
[23]
  MIC: < 0.03 µg/mL
[24]
  MIC: > 25 µg/mL
[25]
  MIC: > 25 µg/mL
[26]
  MIC: > 25 µg/mL
[27]
  MIC: > 25 µg/mL
[28]
  A: 31 ug (g of abscess)-1
[29]
  MIC: > 25 µg/mL
[30]
  B: 39 ug (g of abscess)-1
[31]
  MIC: 0.1 µg/mL (≈ 0.243 µM)
[32]
  MIC: 0.2 µg/mL (≈ 0.487 µM)
[33]
  MIC: 0.1 µg/mL (≈ 0.243 µM)
[34]
  B: 25 ug (g of abscess)-1
[35]
  MIC: 0.78 µg/mL (≈ 1.9 µM)
[36]
  MIC: 0.2 µg/mL (≈ 0.487 µM)
[37]
  MIC: 0.39 µg/mL (≈ 0.949 µM)
[38]
  A: 58 ug (g of abscess)-1
[39]
  MIC: > 25 µg/mL
[40]
  A: 19 ug (g of abscess)-1
[41]
  MIC: < 0.012 µg/mL
[42]
  MIC: 0.06 µg/mL (≈ 0.146 µM)
[43]
  B: 10 ug (g of abscess)-1
[44]
  MIC: 0.39 µg/mL (≈ 0.949 µM)
[45]
  MIC: 0.39 µg/mL (≈ 0.949 µM)
